Each block holds one compound with its values, some of them ahead of it. The source made the active and inactive calls. The rule behind the calls is not given here.
How the values were obtained:
[1] = system: UO-31; assay: Anticancer activity against human UO-31 cells assessed as cell growth inhibition at 10 uM measured after 48 hrs by SRB assay relative to control; type: functional; conditions: read-out: GI
Procedure, shortened: (§1)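 NCI 60-cell-line screen. Cells in RPMI with 5% FBS were plated at 5,000–40,000 cells/well by doubling time and preincubated 24 h at 37 °C. Compound was added at a single 10 µM for 48 h, then cells were fixed with cold TCA (10% final) and stained with 0.4% SRB. Absorbance at 515 nm gave percent growth versus untreated control and time-zero cells.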

[2] = target: T1, Signal transducer and activator of transcription 3 (Homo sapiens, UniProt P40763); assay: Inhibition of STAT3 phosphorylation at Y705 residues in human A-375 cells at 10 to 25 uM after 12 hrs by Western blotting analysis; type: cell-based; conditions: dose 10-25 µM
T1 sequence (P40763 whole entry): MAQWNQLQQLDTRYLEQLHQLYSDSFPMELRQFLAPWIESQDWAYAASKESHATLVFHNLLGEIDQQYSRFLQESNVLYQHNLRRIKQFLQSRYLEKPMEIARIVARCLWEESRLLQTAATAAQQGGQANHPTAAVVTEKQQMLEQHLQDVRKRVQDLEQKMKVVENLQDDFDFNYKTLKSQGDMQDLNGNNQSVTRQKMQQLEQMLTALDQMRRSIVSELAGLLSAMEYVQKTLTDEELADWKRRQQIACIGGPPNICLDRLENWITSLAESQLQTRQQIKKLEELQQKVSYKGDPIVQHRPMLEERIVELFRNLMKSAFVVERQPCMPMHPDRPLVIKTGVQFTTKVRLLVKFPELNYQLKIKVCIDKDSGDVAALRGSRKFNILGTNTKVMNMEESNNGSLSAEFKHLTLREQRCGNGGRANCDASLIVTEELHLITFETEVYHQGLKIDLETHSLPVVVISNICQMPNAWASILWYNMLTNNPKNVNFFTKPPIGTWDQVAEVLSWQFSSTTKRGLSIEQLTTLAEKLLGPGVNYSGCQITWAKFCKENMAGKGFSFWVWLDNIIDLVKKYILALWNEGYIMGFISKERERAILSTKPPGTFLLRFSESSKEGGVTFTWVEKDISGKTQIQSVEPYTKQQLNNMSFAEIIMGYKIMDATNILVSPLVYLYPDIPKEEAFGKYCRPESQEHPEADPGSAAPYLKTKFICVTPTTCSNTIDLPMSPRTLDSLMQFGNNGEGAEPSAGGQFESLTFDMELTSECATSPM
Procedure, shortened: (§2)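 Cells lysed in M-PER after 12 h drug exposure (overnight per text); 60 µg total protein run on 10% SDS-PAGE, transferred to PVDF, probed overnight at 4 °C with phospho-specific antibodies. Panel lines (U87-MG, MDA-MB-468, MIA PaCa-2, NCI-H157, A549) given 25 µM; A375 given 0, 5, 10, 25 µM. Actin and/or vinculin loading controls.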

[3] = target: T1, Signal transducer and activator of transcription 3; assay: Inhibition of IRDY 700 oligonucleotide binding to STAT3 in human A-375 cell nuclear extract measured after overnight incubation by electrophoretic mobility shift assay; conditions: dose 10-25 µM
Procedure, shortened: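 A375 cells were treated overnight with inhibitor doses or DMSO in full RPMI. Nuclear extracts were prepared by low-salt lysis followed by high-salt extraction, with protease and phosphatase inhibitors. EMSA used 5 µg extract per reaction with IRDye 700 STAT3 consensus oligo; competitor and mutant oligos served as controls, and a STAT3-immunoprecipitated extract was included.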

[4] = target: T1, Signal transducer and activator of transcription 3; assay: Inhibition of STAT3 phosphorylation at S727 residues in human MDA-MB-468 cells at 25 uM after 12 hrs by Western blotting analysis; type: cell-based; procedure, shortened: as §2
[5] = target: Proto-oncogene tyrosine-protein kinase Src (Homo sapiens) (UniProt P12931); assay: Inhibition of SRC phosphorylation in human MDA-MB-468 cells at 25 uM after 12 hrs by Western blotting analysis; type: cell-based; procedure, shortened: as §2
Proto-oncogene tyrosine-protein kinase Src (Homo sapiens), sequence (P12931 2-536 limits assumed): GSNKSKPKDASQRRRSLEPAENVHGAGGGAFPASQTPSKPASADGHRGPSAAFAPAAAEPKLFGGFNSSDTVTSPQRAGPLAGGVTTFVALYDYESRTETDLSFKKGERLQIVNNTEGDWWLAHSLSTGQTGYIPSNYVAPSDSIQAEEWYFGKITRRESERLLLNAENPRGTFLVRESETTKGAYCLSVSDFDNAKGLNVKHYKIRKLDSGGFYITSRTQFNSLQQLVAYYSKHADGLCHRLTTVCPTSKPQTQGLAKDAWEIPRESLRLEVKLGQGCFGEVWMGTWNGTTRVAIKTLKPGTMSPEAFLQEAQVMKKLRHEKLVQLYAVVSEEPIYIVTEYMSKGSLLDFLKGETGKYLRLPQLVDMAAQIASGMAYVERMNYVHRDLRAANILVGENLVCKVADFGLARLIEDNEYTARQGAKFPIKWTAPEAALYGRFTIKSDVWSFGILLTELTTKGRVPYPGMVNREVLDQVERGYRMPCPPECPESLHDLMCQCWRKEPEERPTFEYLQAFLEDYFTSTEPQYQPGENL

[6] = system: 451Lu; assay: Induction of apoptosis in human SB-590885-resistant 451Lu cells assessed as increase in caspase-3/7 activation incubated for 45 to 60 hrs by IncuCyte Caspase-3/7 reagent based assay; type: functional; conditions: time 45-60 hrs
Procedure, shortened: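 451 Lu-R cells (2000/well) were allowed to adhere for 24 h, then treated with a dose range in full medium containing IncuCyte Caspase-3/7 reagent. Wells were imaged over time with a ×10 objective. Apoptotic cell counts were normalized to percent confluence at the final time point; SEM, n = 3–4.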

[7] = system: 451Lu; assay: Antiproliferative activity against human 451Lu cells measured after 48 hrs by MTS assay; type: functional, cell-based
[8] = target: Tyrosine-protein kinase JAK2 (Homo sapiens) (UniProt O60674); assay: Inhibition of JAK2 phosphorylation in human MDA-MB-468 cells at 25 uM after 12 hrs by Western blotting analysis; type: cell-based; procedure, shortened: as §2
Tyrosine-protein kinase JAK2 (Homo sapiens), sequence (O60674 whole entry): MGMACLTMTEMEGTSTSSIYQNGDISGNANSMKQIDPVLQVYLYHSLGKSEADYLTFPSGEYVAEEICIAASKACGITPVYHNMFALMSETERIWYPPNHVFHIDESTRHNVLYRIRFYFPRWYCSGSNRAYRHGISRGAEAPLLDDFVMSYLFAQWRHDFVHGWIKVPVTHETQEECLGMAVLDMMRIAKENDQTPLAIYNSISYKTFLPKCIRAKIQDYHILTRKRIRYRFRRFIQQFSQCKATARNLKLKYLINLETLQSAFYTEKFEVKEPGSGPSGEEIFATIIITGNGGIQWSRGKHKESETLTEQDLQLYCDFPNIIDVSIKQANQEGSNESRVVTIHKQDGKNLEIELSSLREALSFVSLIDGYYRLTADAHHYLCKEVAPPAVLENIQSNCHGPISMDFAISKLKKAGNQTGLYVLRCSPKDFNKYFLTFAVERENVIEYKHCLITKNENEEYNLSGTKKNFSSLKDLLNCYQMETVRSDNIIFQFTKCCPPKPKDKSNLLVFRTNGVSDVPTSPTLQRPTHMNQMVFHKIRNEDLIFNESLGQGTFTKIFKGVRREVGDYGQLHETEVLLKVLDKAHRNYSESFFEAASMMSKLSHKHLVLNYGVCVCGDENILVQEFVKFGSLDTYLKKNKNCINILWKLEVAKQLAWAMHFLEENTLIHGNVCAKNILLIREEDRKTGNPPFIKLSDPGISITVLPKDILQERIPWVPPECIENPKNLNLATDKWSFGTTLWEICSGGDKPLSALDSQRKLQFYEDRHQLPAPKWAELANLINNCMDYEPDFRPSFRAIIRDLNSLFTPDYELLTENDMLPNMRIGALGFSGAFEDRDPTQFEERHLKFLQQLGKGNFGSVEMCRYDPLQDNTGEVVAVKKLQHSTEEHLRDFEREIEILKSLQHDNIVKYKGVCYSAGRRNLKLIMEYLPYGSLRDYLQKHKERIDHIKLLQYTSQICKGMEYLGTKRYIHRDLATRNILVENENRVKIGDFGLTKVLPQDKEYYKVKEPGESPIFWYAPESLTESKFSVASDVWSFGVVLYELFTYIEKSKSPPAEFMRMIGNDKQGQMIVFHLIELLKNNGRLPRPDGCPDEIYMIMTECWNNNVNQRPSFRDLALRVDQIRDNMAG

[9] = target: Tyrosine-protein kinase JAK2 (Homo sapiens) (UniProt O60674); assay: Inhibition of JAK2 phosphorylation in human NCI-H157 cells at 25 uM after 12 hrs by Western blotting analysis; type: cell-based; procedure, shortened: as §2
[10] = target: T1, Signal transducer and activator of transcription 3; assay: Inhibition of STAT3 phosphorylation at Y705 residues in human U-87 MG cells at 25 uM after 12 hrs by Western blotting analysis; type: cell-based; procedure, shortened: as §2
[11] = system: MDA-MB-468; assay: Antiproliferative activity against human MDA-MB-468 cells measured after 48 hrs by MTS assay; type: functional, cell-based
[12] = target: T1, Signal transducer and activator of transcription 3; assay: Inhibition of STAT3 phosphorylation at Y705 residues in human MIA PaCa-2 cells at 25 uM after 12 hrs by Western blotting analysis; type: cell-based; procedure, shortened: as §2
[13] = target: Tyrosine-protein kinase JAK2 (Homo sapiens) (UniProt O60674); assay: Inhibition of JAK2 phosphorylation in human MIA PaCa-2 cells at 25 uM after 12 hrs by Western blotting analysis; type: cell-based; procedure, shortened: as §2
[14] = system: A-375; assay: Induction of ROS generation in human A-375 cells incubated for 18 hrs by DCFH-DA dye based flow cytometry; type: functional, cell-based; conditions: dose 10-25 µM
Procedure, shortened: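 A375 cells (1×10^6) were treated with DMSO, 10 or 25 µM for 18 h in full RPMI, then trypsinized and washed. They were loaded with 10 µM DCFH-DA (final) for 30 min at 37 °C in the dark. DCF fluorescence was read by flow cytometry (488 nm excitation, 535 nm filter).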

[15] = system: MCF7; assay: Anticancer activity against human MCF7 cells assessed as cell growth inhibition at 10 uM measured after 48 hrs by SRB assay relative to control; type: functional; conditions: read-out: GI; procedure, shortened: as §1
[16] = target: Proto-oncogene tyrosine-protein kinase Src (Homo sapiens) (UniProt P12931); assay: Inhibition of SRC phosphorylation in human MIA PaCa-2 cells at 25 uM after 12 hrs by Western blotting analysis; type: cell-based; procedure, shortened: as §2
[17] = system: NCI-H157; assay: Antiproliferative activity against human NCI-H157 cells measured after 48 hrs by MTS assay; type: functional, cell-based
Procedure, shortened: (§3)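 Cells were exposed to a dose range of inhibitor for 48 h, and viability was read by MTS assay in triplicate. GI50 was taken as the concentration giving 50% growth inhibition, averaged from three independent experiments. A375 was cultured in RPMI-1640 with Glutamax. A549 and NCI-H157 were kept in RPMI-1640, and MIA PaCa-2 and U87-MG in DMEM.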

[18] = target: Proto-oncogene tyrosine-protein kinase Src (Homo sapiens) (UniProt P12931); assay: Inhibition of SRC phosphorylation in human A549 cells at 25 uM after 12 hrs by Western blotting analysis; type: cell-based; procedure, shortened: as §2
[19] = system: A549; assay: Antiproliferative activity against human A549 cells measured after 48 hrs by MTS assay; type: functional, cell-based; procedure, shortened: as §3
[20] = target: T1, Signal transducer and activator of transcription 3; assay: Inhibition of STAT3 phosphorylation at Y705 residues in human MDA-MB-468 cells at 25 uM after 12 hrs by Western blotting analysis; type: cell-based; procedure, shortened: as §2
[21] = target: Tyrosine-protein kinase JAK2 (Homo sapiens) (UniProt O60674); assay: Inhibition of JAK2 phosphorylation in human U-87 MG cells at 25 uM after 12 hrs by Western blotting analysis; type: cell-based; procedure, shortened: as §2
[22] = system: 451Lu; assay: Antiproliferative activity against human SB-590885-resistant 451Lu cells assessed as reduction in cell viability measured after 48 hrs by MTS assay; type: functional
Procedure, shortened: (§4)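 Melanoma lines were grown in RPMI-1640 with Glutamax at 37 °C and 5% CO2. The resistant 451 Lu-R and MEL 1617-R sublines were maintained with 1 µM PLX4720. Cells were incubated with vehicle or inhibitor over a dose range, and viability was read by MTS assay in triplicate.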

[23] = system: U-87 MG; assay: Antiproliferative activity against human U-87 MG cells measured after 48 hrs by MTS assay; type: functional, cell-based; conditions: U-87MG ATCC; procedure, shortened: as §3
[24] = system: T47D; assay: Anticancer activity against human T47D cells assessed as cell growth inhibition at 10 uM measured after 48 hrs by SRB assay relative to control; type: functional; conditions: read-out: GI; procedure, shortened: as §1
[25] = system: MEL1617; assay: Antiproliferative activity against human SB-590885-resistant MEL1617 cells assessed as reduction in cell viability measured after 48 hrs by MTS assay; type: functional, cell-based; procedure, shortened: as §4
[26] = target: Tyrosine-protein kinase JAK2 (Homo sapiens) (UniProt O60674); assay: Inhibition of JAK2 phosphorylation in human A549 cells at 25 uM after 12 hrs by Western blotting analysis; type: cell-based; procedure, shortened: as §2
[27] = target: T1, Signal transducer and activator of transcription 3; assay: Inhibition of STAT3 phosphorylation at S727 residues in human U-87 MG cells at 25 uM after 12 hrs by Western blotting analysis; type: cell-based; procedure, shortened: as §2
[28] = target: Proto-oncogene tyrosine-protein kinase Src (Homo sapiens) (UniProt P12931); assay: Inhibition of SRC phosphorylation in human U-87 MG cells at 25 uM after 12 hrs by Western blotting analysis; type: cell-based; procedure, shortened: as §2

inhibition [2]: Active
inhibition [3]: Dose-dependent effect
Compound: C=CCn1c(SCC(=O)Nc2ccc(/C(C)=N\O)cc2)nnc1-c1cc(-c2ccc(Cl)cc2)nc2ccccc12
inhibition of growth at 10 µM [1]: 100%

inhibition [4]: Active
inhibition [5]: inactive
inhibition [8]: inactive
inhibition [9]: inactive
inhibition [10]: Active
inhibition [12]: Active
inhibition [13]: inactive
inhibition [16]: inactive
inhibition [18]: inactive
inhibition [20]: Active
inhibition [21]: inactive
inhibition [3]: Dose-dependent effect
inhibition [26]: inactive
inhibition [27]: Active
inhibition [28]: inactive
Compound: C=CCn1c(SCC(=O)Nc2ccc(/C(C)=N\O)cc2)nnc1-c1cc(-c2ccccc2)nc2ccccc12
Activity [6]: Dose-dependent effect
Activity [7]: Active
Activity [11]: Active
Activity [14]: Dose-dependent effect
inhibition of growth at 10 µM [15]: 76%
Activity [17]: Active
Activity [19]: Active
Activity [22]: Dose-dependent effect
Activity [23]: Active
inhibition of growth at 10 µM [24]: 76%
Activity [25]: Dose-dependent effect
